# TNAP act hiacc – increases human TNAP activity under high phosphate acceptor concentration; purified TNAP, CDP-star luminescence, 1 M DEA, 30 min; stronger effect = higher value; 0 = EDTA background, 1 = DMSO-only activity; activation factor at 20 µM; 200,000 tested, under 10 active; AID 1136;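 active = activation factor at least 2 at 20 µM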
#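 Test system – human TNAP · Doses – 20 µM single point · Incubation – 30 min, room temperature · Signal – luminescent substrate turnover signal · Read-out basis – activation factor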
# Redox H2O2 prof – compounds producing H2O2 with reducing agent – biochemical, NIH compound library profiling, artefact control for MLSCN library redox annotation, primary screen; DTT-dependent redox cycling H2O2, phenol red/HRP absorbance; 100% = 100 µM peroxide control, 0% = buffer; activation, % at 10 µM; 0.03% of 200,000 active;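 active = activation of at least 50% relative to the plate's high and low controls in the primary single-dose screen; inactive = activation below 50%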;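 also: compound incubated with DTT at 0.8 mM final as the reducing agent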
# p97 ATPase inh – blocks human p97 ATPase activity; P55072; recombinant p97 ATPase, Kinase-Glo ATP luminescence, 3 h; inhibition, % at 8 µM; 0.42% of 220,000 active; in the data active = inhibition above about 15%;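 also: 0% = DMSO vehicle and 100% = wells lacking enzyme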
# Target sequence (P55072 whole entry, looked up): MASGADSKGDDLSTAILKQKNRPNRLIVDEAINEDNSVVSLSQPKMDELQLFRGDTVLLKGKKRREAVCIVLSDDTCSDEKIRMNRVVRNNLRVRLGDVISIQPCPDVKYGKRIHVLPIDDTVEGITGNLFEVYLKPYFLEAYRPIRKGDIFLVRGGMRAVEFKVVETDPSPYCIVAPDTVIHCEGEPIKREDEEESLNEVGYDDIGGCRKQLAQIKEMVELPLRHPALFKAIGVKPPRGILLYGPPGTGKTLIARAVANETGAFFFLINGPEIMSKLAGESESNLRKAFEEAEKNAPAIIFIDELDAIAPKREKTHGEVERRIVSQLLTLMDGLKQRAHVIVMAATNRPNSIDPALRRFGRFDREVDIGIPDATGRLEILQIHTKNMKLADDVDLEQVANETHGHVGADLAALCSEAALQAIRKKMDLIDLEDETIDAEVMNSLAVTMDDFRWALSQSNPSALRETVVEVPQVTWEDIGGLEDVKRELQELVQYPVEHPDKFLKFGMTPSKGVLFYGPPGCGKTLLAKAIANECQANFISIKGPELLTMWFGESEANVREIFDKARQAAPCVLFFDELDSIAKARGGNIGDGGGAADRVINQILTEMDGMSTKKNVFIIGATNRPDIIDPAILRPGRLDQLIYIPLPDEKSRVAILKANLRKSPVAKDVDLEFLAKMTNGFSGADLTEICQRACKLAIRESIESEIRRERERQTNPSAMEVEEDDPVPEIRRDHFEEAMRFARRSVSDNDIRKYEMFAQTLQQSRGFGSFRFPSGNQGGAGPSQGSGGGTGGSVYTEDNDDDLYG
# PERK inhibitor – human PERK inhibition, primary cell-based screen | Q9NZJ5 | CHO PERK-DD fusion, SEAP luminescence translation reporter | inhibition, % at 5.6 µM | 0.17% of 220,000 active | AID 1416;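 active = inhibition above the mean inhibition of all tested compounds plus 3 SD, set separately per screening campaign, cut at about 2.9% in these data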;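 also: PERK kinase domain activated by AP20187 dimerizer at 100 nM; 0% = DMSO with dimerizer and 100% = rapamycin at 8.4 µM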
# TNAP inh noacc – TNAP (human) inhibition, acceptor-free conditions; purified TNAP, CDP-star luminescence, 30 min; 0.26% of 200,000 active; P05186; inhibition, % at 20 µM;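 active = tissue-nonspecific alkaline phosphatase inhibition above about 50% at 20 µM in the single-dose screen, limit read from the data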;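 also: 0% = DMSO negative control and 100% = EDTA positive control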
# TNAP inh hi DEA – inhibitors of human TNAP at high phosphate acceptor concentration | P05186 | purified TNAP, CDP-star luminescence, 1 M DEA | inhibition, % at 20 µM | 0.03% of 200,000 active;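 active = over 50% inhibition of tissue-nonspecific alkaline phosphatase at 20 µM in the single-dose screen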;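 also: plate controls were DMSO wells for no effect and EDTA-quenched wells as full inhibition for full effect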
# An asterisk follows results filed as active; / = no result given. Compounds with a hit are over-represented: about 0.86% of the library has one in this group of screens.
SMILES,TNAP act hiacc,Redox H2O2 prof,p97 ATPase inh,PERK inhibitor,TNAP inh noacc,TNAP inh hi DEA
CC(C)(C)c1cc(-c2ccccc2)n[nH]1,/,/,4.8,1.9,/,/
C=CCn1c(C)nnc1SCC(=O)N1CCN(S(=O)(=O)c2ccccc2)CC1,/,/,-4.5,-0.4,/,/
Cc1ccccc1OCC1CNC(=O)O1 (stereo not given),1,-0.5,3.5,0.2,-6.2,-0.5
COc1ccc(-c2[nH]ncc2CN(Cc2nccn2C)C(C)C)c(F)c1,1,-0.9,3.6,-0.2,25.5,-4.9
CCc1nnc(NC(=O)CSc2nnc(-c3ccncc3)n2C)s1,1,1.9,4.0,3.3*,-2.2,0.4
CCOC(=O)c1ccc(N/N=C/c2cc(Br)cc([N+](=O)[O-])c2O)cc1,0.4,-0.6,-0.9,0.1,47.5,56.3*
COc1ccc(C(=O)Nc2n[nH]c(-c3ccncc3)n2)cc1,1,-3.5,3.5,1.1,91.8*,2.0
NNc1ncnc2sc3c(c12)CCC3,1,-0.7,-2.3,0.7,87.6*,0.1
CCn1c(-c2ccc(C)cc2)n[nH]c1=S,1,0.1,0.1,0.5,51.8*,2.7
O=C(Nc1ccc(CN2CCS(=O)(=O)CC2)cc1)c1ccc(Cl)cc1,/,/,6.8,-0.7,/,/
NC(=S)N/N=C/c1cccc(/C=N/NC(N)=S)c1,/,/,7.4,2.0,/,/
Cc1ccsc1-c1nc(CN(C)C(C2CC2)C2CC2)c(C)o1,1,-1.0,1.1,-0.6,-8.6,-3.4
COC(=O)c1cc(-c2ccccc2)n[nH]1,1,0.1,1.4,1.5,92.1*,2.1
Cc1ccc2cc(/C=N/Nc3nc4ccccc4[nH]3)c(Cl)nc2c1,0.9,0.7,1.8,3.4*,16.8,11.8
O=C(NC1CC1)C1CCN(C2CCN(C(=O)Cc3ccc(F)cc3)CC2)CC1,1.1,-0.8,2.7,1.1,-11.5,-9.2
O=c1cc(CSc2nnc(Nc3ccccc3F)s2)nc2sccn12,1,1.3,4.0,0.5,52.3*,0.5
COn1c(C)c(C)c2c3nonc3ccc21,/,/,18.8*,0.2,/,/
Cc1ccc(N/N=C2/CCCNC2=O)cc1,1,2.2,4.5,1.7,-11.5,-4.4
COC(/C=C/Nc1ccc(C)cc1)=C(C#N)C#N,1,1.4,4.4,1.4,-3.3,-1.1
CCC(=O)n1nc(-c2ccc(OC)cc2)nc1N,1,-1.2,1.4,0.9,50.6*,-2.6
COC(=O)c1cc(-c2ccc(Cl)cc2)n[nH]1,1.1,-1.0,3.0,0.9,87.0*,-6.2
O=C(NNc1ccccc1F)c1ccccc1,/,/,2.6,5.0*,/,/
Cn1c(SCC(=O)Nc2sccc2C(N)=O)nnc1-c1ccncc1,/,/,0.4,0.7,/,/
CCOC(=O)C1(Cc2ccc(OC)cc2)CCN(C(=O)c2cncs2)CC1,1,0.5,-2.7,1.1,-1.8,-3.1
Cc1cc(C)nc(SCc2ccc(C(=O)N/N=C/C3CCCCC3)cc2)n1,1,-0.2,7.1,0.2,-4.3,2.8
SMILES,TNAP act hiacc,Redox H2O2 prof,p97 ATPase inh,PERK inhibitor,TNAP inh noacc,TNAP inh hi DEA
CC(C)Cc1cc(C(=O)N2CCC(N3CCC(C(=O)NC4CC4)CC3)CC2)n[nH]1,1.1,-0.7,0.0,1.5,92.1*,-8.1
Cc1cc2c(ncn2C(C)C)c(N)c1C,1,2.5,2.0,1.3,-31.5,-4.7
CN(CCCN1CCCCC1)C(=O)CCc1nnc(C2CCCCC2)o1,1.1,-0.4,5.3,0.9,-14.3,-7.5
O=C(c1cc2ccccc2o1)N1CCC(N2CCC(C(=O)N3CCCC3)CC2)CC1,1.1,0.6,-5.8,-0.4,-16.0,-9.7
COc1ccccc1NC(=O)COc1ccc(/C=N/NC(=O)CSCc2ccc(Cl)cc2)cc1,1,-11.6,1.4,3.3*,-10.9,0.1
CC(C)Cc1cc(C(=O)N2CCC(N3CCC(C(=O)N4CCCC4)CC3)CC2)n[nH]1,1.1,0.0,-3.8,0.6,86.8*,-5.7
COC(=O)C(NC(C)=O)(Nc1ccc(C)cn1)C(F)(F)F (stereo not given),/,/,-1.5,3.4*,/,/
Cc1ccc(-c2cc(C(=O)N/N=C/c3ccco3)n[nH]2)s1,0.9,0.8,-2.6,1.1,68.0*,13.0
O=C(CSc1cccc[n+]1[O-])c1cc(Cl)ccc1Cl,1,0.0,2.1,0.4,-5.8,-4.8
COC(=O)c1cc(-c2ccc(OC)c(OC)c2)n[nH]1,1,0.1,2.1,-0.1,8.6,0.0
O=C(NNc1ccccc1F)C1CCC1,/,/,9.8,0.1,/,/
O=C1NCC(COc2cccc3ccccc23)O1 (stereo not given),1,-0.6,4.1,3.1*,-11.8,-3.6
COc1ccccc1NC(=O)COc1ccc(/C=N/NC(=O)CSCc2cc(C)cc(C)c2)cc1,1,0.3,3.2,1.1,-12.9,-0.7
COc1cc(/C=C/C(=O)CC(=O)/C=C/c2ccc(O)c(OC)c2)ccc1O,0.5,0.1,4.7,-0.4,44.2,52.6*
CCc1ccc(-c2cc(C(=O)N/N=C/c3ccco3)[nH]n2)cc1,1,-0.2,4.3,1.3,50.8*,-1.0
O=C(N/N=C/c1ccco1)c1cc(-c2ccc3ccccc3c2)n[nH]1,1,0.6,-0.3,-0.7,3.2,-2.6
COC(=O)c1c[nH]n2c(=O)cc(CCl)nc12,1,-3.1,4.7,1.1,-5.2,-3.5
COC(=O)c1cc(C(=O)OC)[nH]n1,0.9,-0.2,2.6,1.4,23.3,9.4
Cn1ncc(N=Cc2ccc([N+](=O)[O-])cc2)c1C(=O)Nc1ccccc1,1,0.9,1.2,1.9,-4.6,0.3
Brc1cccc(-c2n[nH]c(-c3ccccc3)n2)c1,1,-0.1,-3.5,-0.2,57.0*,-3.5
O=C(CN1C(=O)CSC1=O)Nc1ccccc1N1CCOCC1,1.1,-0.2,6.0,3.1*,27.6,-6.7
CC(=O)C1C(c2ccco2)c2c(noc2C)CC1(C)O (stereo not given),1,-0.3,-0.1,3.0*,-0.1,-1.5
CC(=O)Nc1nonc1-c1ccccc1,1.1,-0.4,-2.2,3.2*,-14.2,-5.5
CCN(c1ccccc1)S(=O)(=O)c1ccc(OC)c(NC(=O)Cn2cnc3c2c(=O)n(C)c(=O)n3C)c1,1,-0.9,3.4,0.4,-2.7,-0.7
C=CCNC(=S)NCC=C,/,/,-1.3,0.7,/,/
Cc1ncc([N+](=O)[O-])n1CC(=O)Nc1ccc2c(c1)OCO2,1.1,-2.0,-5.2,0.3,-14.2,-5.4
CCn1c(=O)c2cc(C(=O)NC(C)C)sc2c2ccccc21,/,/,14.5*,-2.4,/,/
